14 molecules from PubChem BioAssay can be followed below.

Activity calls are given as the source filed them.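 Rule for the calls, unless noted: active = visually confirmed hit in the image check and inhibition above 20%; inconclusive = visually confirmed hit but inhibition not above 20%; inactive = no visual hit in the image check.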

Assay [1] in a line: inhibitors of TNFa-induced NFkB p65 translocation, primary screen, imaging, HUVEC, MLSMR starter and 10KST1 sets (AID 438;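 active = inhibition above 20% together with a positive visual image hit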;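 note: compound added about 3h40 before a 20 min TNFalpha stimulation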;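 for inhibition: signal is the nuclear over cytoplasmic p65 intensity ratio per well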). The note with it: HUVEC TNFa-induced p65 nuclear translocation; cell count: measured here: nuclei count (cytotoxicity indicator), at 2.08 µM; inhibition: at 2 µM, stronger effect = higher value, 0% TNFa-plus-vehicle, 100% no-TNFa wells.
Assay [2] in a line: inhibitors of mutant huntingtin aggregation, primary screen, imaging, exon1htt(103Q)mCFP cells, high-content imaging (AID 483;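 active = visual image review flags a hit and inhibition of aggregation exceeds 20%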;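 note: compound exposure lasted 3 days before fixation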;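 for nuclei count: percent of the per-plate median nuclei count of sample wells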). To be noted: exon1htt(103Q)mCFP cell line, aggregate imaging, at 2 µM; inhibition of aggregation: stronger effect = higher value; nuclei count: measured here: cell count, toxicity.
Assay [3] in a line: inhibitors of E-selectin induction by TNFa, primary screen, imaging, HUVEC, immunofluorescence, MLSMR starter and 10KST1 sets (AID 487).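 For inhibition: signal is fraction of cell area covered by stained E-selectin grains.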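 For nuclei count: 100% = median nuclei count of all wells on the same plate.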 The note with it: HUVEC TNFalpha-induced E-selectin immunofluorescence imaging, at 2 µM; inhibition: stronger effect = higher value; nuclei count: measured here: cell number, toxicity.
Assay [4] concerns the target Voltage-gated potassium channel subunit beta-2 (Rattus norvegicus) (UniProt P62483). In words: KvBeta enzyme negative modulators, primary screen, biochemical, NADPH fluorescence (AID 622;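 active = fluorescence slope higher than the sample average by over 3 SD, cut at about -0.22 in these data, passing the limit was not always enough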;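 note: slope of raw intensity against log time taken from 70 to 1610 s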). To be noted: recombinant KvBeta, 4-cyanobenzaldehyde reduction, at 10 µM, stronger effect = higher value.
Assay [5] has the same target. In words: KvBeta positive modulators, primary screen, biochemical, NADPH fluorescence (AID 623;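 active = NADPH fluorescence slope more negative than the mean of all samples by about 3 SD, 99.7% confidence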;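 note: fluorescence intensity change per second fitted from 20 to 320 s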). The note with it: Recombinant KvBeta, NADPH fluorescence decrease slope, 10 min; at 10 µM; stronger effect = lower value.
The target of assay [6] is Muscarinic acetylcholine receptor M4 (Homo sapiens) (UniProt P08173). In words: compounds altering M4/GIRK thallium flux, either direction, primary screen, M4 allosteric agonist project, cell-based, HEK293 M4/GIRK, BTC-AM (AID 625;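 active = fluorescence slope after compound addition differing from the mean of all tested samples at 99.7% confidence, mostly higher but some lower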;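 note: thallium influx through GIRK channels coupled to M4 in HEK293 cells with BTC-AM dye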). The note with it: at 10 µM, actives lie on both sides. Put shortly:
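Material: HEK293 cells with M4 receptor and GIRK channels; Times: cells overnight at 37 °C, BTC-AM loading 1 h, reads 2 min total; Technique: kinetic BTC-AM fluorescence sampled at 1 Hz, 10 s pre-addition baseline; Read-out basis: slope over 15–24 s of trace normalized to starting intensity; Controls: carbachol positive, DMSO negative.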

Assay [7] in a line: inhibitors of Sendai virus-induced IRF3 signaling, primary screen, TLR/RLR signaling modifier project, cell-based, Sendai virus stimulus, luciferase, 10K MLSCN set (AID 602276;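 active = inhibition at or above 50% at 10 µM; inactive = inhibition below 50%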;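 note: firefly luciferase from ISG56 promoter only with Renilla not read in this screen; 0% = Sendai virus plus DMSO and 100% = medium plus DMSO without virus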). The note with it: HEK293 RL24 IRF3 luciferase reporter, at 10 µM, stronger effect = higher value.
Assay [8] is described as follows: inhibitors of poly I:C-induced TLR3 signaling, primary screen, cell-based, poly I:C stimulus, luciferase, 10K MLSCN set (AID 602277;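 active = inhibition of the reporter signal at or above 50%; inactive = inhibition below 50%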). The note with it: HEK293-TLR3 RL24 IRF3 luciferase reporter, at 10 µM, stronger effect = higher value. Background: A reporter such as luciferase makes a cellular process visible.

Chain of Voltage-gated potassium channel subunit beta-2 (Rattus norvegicus) (P62483 whole entry, looked up): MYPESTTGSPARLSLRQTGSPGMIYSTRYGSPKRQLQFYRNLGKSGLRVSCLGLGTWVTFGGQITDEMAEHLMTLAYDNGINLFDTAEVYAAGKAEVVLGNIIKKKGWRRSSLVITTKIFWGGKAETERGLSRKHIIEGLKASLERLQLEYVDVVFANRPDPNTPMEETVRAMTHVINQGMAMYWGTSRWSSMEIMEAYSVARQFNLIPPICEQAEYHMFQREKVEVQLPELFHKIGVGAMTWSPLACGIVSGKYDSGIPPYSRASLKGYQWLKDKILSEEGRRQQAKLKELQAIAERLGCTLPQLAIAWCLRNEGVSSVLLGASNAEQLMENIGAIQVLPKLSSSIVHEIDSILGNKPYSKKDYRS
Chain of Muscarinic acetylcholine receptor M4 (Homo sapiens) (P08173 whole entry, looked up): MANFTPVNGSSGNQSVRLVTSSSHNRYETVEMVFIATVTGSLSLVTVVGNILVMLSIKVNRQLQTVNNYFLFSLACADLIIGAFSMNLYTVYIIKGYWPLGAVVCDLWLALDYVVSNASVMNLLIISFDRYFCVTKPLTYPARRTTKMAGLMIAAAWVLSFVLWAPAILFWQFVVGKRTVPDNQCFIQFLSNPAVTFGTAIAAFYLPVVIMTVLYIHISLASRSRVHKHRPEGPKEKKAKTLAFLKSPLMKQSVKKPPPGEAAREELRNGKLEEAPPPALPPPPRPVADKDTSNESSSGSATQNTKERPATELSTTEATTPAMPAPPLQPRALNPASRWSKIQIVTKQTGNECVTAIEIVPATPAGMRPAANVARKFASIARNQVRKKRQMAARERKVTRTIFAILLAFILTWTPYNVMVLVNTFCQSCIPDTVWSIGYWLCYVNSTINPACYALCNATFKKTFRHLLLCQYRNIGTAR

As to `CCn1cc(C(=O)NCC2COc3ccccc3O2)c2cc(OC)c(OC)cc2c1=O` (centres undefined), the cell count in assay [1] was 481. In addition, the inhibition in assay [1] was -29.9% (inactive); in assay [3], -124% (inactive); in assay [7], 11.8% (inactive); in assay [8], -1.62% (inactive). Moreover, the inhibition of aggregation in assay [2] is -6.2% (inactive). The nuclei count in assay [2] was determined as 101%; in assay [3], 116%. Also, the fluorescence slope in assay [4] is -0.481 (inactive); in assay [6], 0.00554 (inactive). In assay [5], the NADPH fluorescence slope is -6.7e-05 (inactive).
`CCOc1ccccc1N1C(=O)CC(Sc2ncccc2C(=O)O)C1=O` (centres undefined): the cell count in assay [1] came to 890. Further, the inhibition in assay [1] was -0.7% (inactive); in assay [3] it was -111% (inactive); in assay [7], 12.2% (inactive); in assay [8], 13.4% (inactive). Further, the inhibition of aggregation in assay [2] was -13.3% (inactive). Moreover, the values for the nuclei count in assay [2] and in assay [3] were 105% and 136%, respectively. The figures for the fluorescence slope in assay [4] and in assay [6] were -0.46 (inactive) and 0.00417 (inactive), respectively. Moreover, the NADPH fluorescence slope in assay [5] was -8.3e-07 (inactive).
For the molecule `COc1ccc(Cc2nc3ccc(S(N)(=O)=O)cc3[nH]2)cc1OC`, the cell count in assay [1] came out at 423. In addition, the inhibition in assay [1] was -22.9% (inactive); in assay [3] it was 75.1% (active); in assay [7], 9.58% (inactive); in assay [8], 8.25% (inactive). Also, in assay [2], the inhibition of aggregation was 18.8% (inactive). For the same molecule, the values for the nuclei count in assay [2] and in assay [3] were 58.6% and 59.2%, respectively. Moreover, the fluorescence slope is -0.553 (inactive) in assay [4] and 0.00712 (inactive) in assay [6]. For the same molecule, the NADPH fluorescence slope in assay [5] is -2.6e-05 (inactive).
Consider `COc1ccc2c(c1)C(=NO)c1cc(OC)ccc1-2`, for which the cell count in assay [1] was 667. Besides, the inhibition in assay [1] is -26.7% (inactive); in assay [3], -48.8% (inactive); in assay [7], -23.1% (inactive); in assay [8], -28.9% (inactive). Further, the inhibition of aggregation in assay [2] was 15.4% (inactive). In addition, the nuclei count in assay [2] came to 101%; in assay [3] it was 116%. In addition, the fluorescence slope is -0.373 (inactive) in assay [4] and 0.00525 (inactive) in assay [6]. Also, the NADPH fluorescence slope in assay [5] is -8e-05 (inactive).
Turning to `C=CCn1c(=O)[nH]c2cc(C(=O)N3CCN(c4cc(C)ccc4C)CC3)ccc2c1=O`, in assay [1], the cell count worked out at 481. Besides, the inhibition in assay [1] was -28.5% (inactive); in assay [3], -67.4% (inactive); in assay [7] it was 14.1% (inactive); in assay [8], -2.95% (inactive). Also, the inhibition of aggregation in assay [2] is -1.6% (inactive). In addition, the nuclei count in assay [2] was found to be 109%; in assay [3] it was 127%. Moreover, the fluorescence slope was -0.245 (inactive) in assay [4] and 0.00726 (inactive) in assay [6]. Also, in assay [5], the NADPH fluorescence slope is -2.6e-05 (inactive).
Regarding `COc1ccc(-c2ccc(-c3nnc(-c4ccncc4)o3)cc2)cc1`, in assay [1], the cell count came to 379. The inhibition in assay [1] was -7.7% (inactive); in assay [3], -76.9% (inactive); in assay [7], -14.4% (inactive); in assay [8], -28.2% (inactive). Further, the inhibition of aggregation in assay [2] was 5.3% (inactive). Further, the nuclei count in assay [2] was found to be 103%; in assay [3], 99.2%. The fluorescence slope in assay [4] was -0.501 (inactive); in assay [6] it was 0.00505 (inactive). Further, the NADPH fluorescence slope in assay [5] was -3.5e-05 (inactive).
`CC(O)CN(Cc1cccc(Cl)c1)CC(C)O` (centres undefined): in assay [1], the cell count turned out to be 473. The inhibition in assay [1] is 0.5% (inactive); in assay [3] it was 10.2% (inactive); in assay [7], 18.8% (inactive); in assay [8], 19.5% (inactive). For the same molecule, the inhibition of aggregation in assay [2] was 1.4% (inactive). For the same molecule, the nuclei count in assay [2] was 100%; in assay [3], 95.1%. Moreover, the results for the fluorescence slope in assay [4] and in assay [6] were -0.431 (inactive) and 0.00551 (inactive), respectively. The NADPH fluorescence slope in assay [5] was 1.1e-05 (inactive).
For `COc1ccc(CC(NC(C)=O)C(=O)NC2CCN(C(=O)Nc3ccc(C#N)cc3)CC2)cc1OC` (centres undefined), the cell count in assay [1] was 312. In addition, the inhibition was -1.9% (inactive) in assay [1], -29.9% (inactive) in assay [3], 14.2% (inactive) in assay [7] and 14.3% (inactive) in assay [8]. Also, in assay [2], the inhibition of aggregation was -14.4% (inactive). In addition, the nuclei count is 102% in assay [2] and 112% in assay [3]. For the same molecule, the fluorescence slope in assay [4] is -0.415 (inactive); in assay [6], 0.00714 (inactive). In addition, the NADPH fluorescence slope in assay [5] was 8.5e-05 (inactive).
Take `COc1ccccc1NC(=O)c1nnn(CC(=O)Nc2ccccc2)c1N`: the cell count in assay [1] worked out at 234. For the same molecule, the inhibition is -4.4% (inactive) in assay [1], -9.9% (inactive) in assay [3], 9.85% (inactive) in assay [7] and 23.6% (inactive) in assay [8]. The inhibition of aggregation in assay [2] was -30.9% (inactive). Further, the nuclei count in assay [2] came out at 95.9%; in assay [3] it was 103%. For the same molecule, the fluorescence slope in assay [4] was -0.416 (inactive); in assay [6], 0.00673 (inactive). The NADPH fluorescence slope in assay [5] was 5.5e-05 (inactive).
Take `Cn1c(=O)[nH]c(=O)c2[nH]c(CN3CCN(C(=O)c4ccco4)CC3)nc21`: the cell count in assay [1] was 418. Besides, the inhibition was -2.3% (inactive) in assay [1], -5.3% (inactive) in assay [3], 1.74% (inactive) in assay [7] and 11% (inactive) in assay [8]. Moreover, the inhibition of aggregation in assay [2] was -1.2% (inactive). Further, the values for the nuclei count in assay [2] and in assay [3] were 124% and 131%, respectively. Further, the fluorescence slope was -0.54 (inactive) in assay [4] and 0.00483 (inactive) in assay [6]. Further, the NADPH fluorescence slope in assay [5] is -1.3e-05 (inactive).
`Cc1cc(C)cc(NS(=O)(=O)c2ccc3[nH]cc(C(=O)NCc4ccco4)c(=O)c3c2)c1`: the cell count in assay [1] was determined as 416. For the same molecule, the inhibition in assay [1] was 1.5% (inactive); in assay [3], -19.7% (inactive); in assay [7], 39.5% (inactive); in assay [8], 49.1% (inactive). In assay [2], the inhibition of aggregation was 3.8% (inactive). The figures for the nuclei count in assay [2] and in assay [3] were 99.9% and 97.7%, respectively. Further, the figures for the fluorescence slope in assay [4] and in assay [6] were -0.57 (inactive) and 0.00555 (inactive), respectively. In addition, the NADPH fluorescence slope in assay [5] was -4.7e-05 (inactive).
For `CCOC(=O)COc1ccc(S(=O)(=O)Nc2ccc3c(c2)OCO3)cc1`, the cell count in assay [1] is 408. In addition, the inhibition was 9.5% (inactive) in assay [1], -137% (inactive) in assay [3], 12.4% (inactive) in assay [7] and 19.9% (inactive) in assay [8]. The inhibition of aggregation in assay [2] is 3.4% (inactive). Also, the nuclei count in assay [2] amounted to 98.2%; in assay [3], 115%. The fluorescence slope in assay [4] was -0.588 (inactive); in assay [6], 0.00399 (inactive). The NADPH fluorescence slope in assay [5] was -0.000101 (inactive).
Regarding `N#CC(C(=O)Nc1ccccc1)=C1CCCCC1`, the cell count in assay [1] was 356. For the same molecule, the inhibition in assay [1] was -8.4% (inactive); in assay [3] it was -98.6% (inactive); in assay [7], -3.44% (inactive); in assay [8], -28.2% (inactive). The inhibition of aggregation in assay [2] was -8% (inactive). Also, the nuclei count worked out at 108% in assay [2] and 131% in assay [3]. Besides, the fluorescence slope in assay [4] was -0.516 (inactive); in assay [6] it was 0.0049 (inactive). Further, the NADPH fluorescence slope in assay [5] was -4.4e-05 (inactive).
Take `Nc1nc(SCCOc2ccccc2)n[nH]1`: in assay [1], the cell count was 256. The inhibition is -3% (inactive) in assay [1], -41.8% (inactive) in assay [3], 4.33% (inactive) in assay [7] and 3.33% (inactive) in assay [8]. In addition, the inhibition of aggregation in assay [2] was 18.6% (inactive). In addition, the nuclei count in assay [2] was 76.7%; in assay [3], 105%. The fluorescence slope is -0.571 (inactive) in assay [4] and 0.00618 (inactive) in assay [6]. Besides, in assay [5], the NADPH fluorescence slope was -1.8e-05 (inactive).

Broadly, the inhibition is the drop in the measured response relative to a control, in per cent.
